These results are taken from ChEMBL document CHEMBL1132999, “Synthesis and oral antitumor activity of tetrakis(carboxylato)platinum(IV) complexes” (J Med Chem, 2000).

Data set [1] can be described thus: Partition coefficient (logP). The class given is physicochemical. The following applies: octanol/water.
Data set [2] has as its system L1210. Kind of data set: in vitro antitumor activity (cytotoxicity) against the murine leukemia L1210 cell. It is filed as functional, cell-based. The following applies: Mus musculus.
The test system of data set [3] is Mus musculus. Kind of data set: antitumor activity (survival) by the oral administration of 100 mg/kg scheduled treatment (Q1D x 5) in BDF1 mice inoculated with L1210 leukemia. The class given is functional, organism-based. Set-up: dose 100 mg/kg. The following applies: at 100 mg/kg. In a few lines:
(§1)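 BDF1 mice inoculated with L1210 leukaemia and fasted before dosing. Complexes suspended in 0.2 mL 0.5% Tween 80 and given by stomach catheter on days 1-5 (Q1D × 5). Activity expressed as T/C (%), the ratio of mean survival time (days) of treated versus control mice.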

The test system of data set [4] is Mus musculus. Kind of data set: antitumor activity (survival) by the oral administration of 150 mg/kg scheduled treatment (Q1D x 5) in BDF1 mice inoculated with L1210 leukemia; toxic. It is filed as functional, organism-based. Set-up: dose 150 mg/kg. In a few lines: as §1
Data set [5] has as its system Mus musculus. Kind of data set: antitumor activity (survival) by the oral administration of 150 mg/kg scheduled treatment (Q1D x 5) in BDF1 mice inoculated with L1210 leukemia. The class given is functional, organism-based. Set-up: dose 150 mg/kg. The following applies: at 150 mg/kg. In a few lines: as §1

For the substance “[Pt(O2CC3H7)4(dach)]dach : trans-(+/-)-1,2-diaminocyclohexane [listing 1 of 2 here]”, the logP (usually a log measure of how a compound divides between an organic and an aqueous phase) in data set [1] is reported as 1.54.
“[Pt(O2CC3H7)4(dach)]dach : trans-(+/-)-1,2-diaminocyclohexane [listing 2 of 2 here]”: the ED50 in data set [2] worked out at 6.2 µM. Moreover, the T/C (in general, the ratio of treated to control) is 108% in data set [3] and “Toxic” in data set [4].
Turning to “[Pt(O2CC4H9)4(dach)]dach : trans-(+/-)-1,2-diaminocyclohexane [listing 1 of 2 here]”, the logP in data set [1] was 2.54.
In data set [2], “[Pt(O2CC4H9)4(dach)]dach : trans-(+/-)-1,2-diaminocyclohexane [listing 2 of 2 here]” yielded an ED50 of more than 50 µM. The substance also returned a T/C in data set [5] of 107%.
In data set [1], “[Pt(O2CC5H11)4(dach)]dach : trans-(+/-)-1,2-diaminocyclohexane [listing 1 of 2 here]” had a logP of 3.03.
As for “[Pt(O2CC5H11)4(dach)]dach : trans-(+/-)-1,2-diaminocyclohexane [listing 2 of 2 here]”, in data set [2], the ED50 was more than 50 µM. Moreover, the T/C in data set [5] turned out to be 98.9%.
For the substance “[Pt(O2CCH3)4(dach)]dach [listing 1 of 2 here]”, in data set [1], the logP is recorded as -1.59.
Substance “[Pt(O2CCH3)4(dach)]dach [listing 2 of 2 here]” displayed an ED50 in data set [2] of 25.8 µM. In data set [5], this substance had a T/C of 100%.
Take [Pt(OH)4(dach)]dach: the ED50 in data set [2] was 32.6 µM. The substance also gave a T/C in data set [5] of 112%.
